Tests used:
[1] = Drug metabolism in human intestinal microsomes assessed as metabolite formation treated with C-1305 for 60 mins by ESI-MS/UV-vis spectroscopy in presence of 3 mM UDP-GlcUA; assay type: ADME, Intestine, Microsome; details: 1 h
Outline: (§1)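 Recombinant human UGT1A1 or UGT1A9 (5 μg protein), or single-donor human liver or intestinal microsomes (20 μg), incubated in Tris-HCl pH 7.4 with 5 mM MgCl2, 5 mM saccharolactone, 2% DMSO and 100 or 200 μM substrate. Started with UDP-GlcUA, 60 min at 37°C, in triplicate. Product identified by HPLC with positive-ion ESI-MS and UV/Vis spectra, and confirmed by β-glucuronidase hydrolysis.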

[2] = biological target: T1, UDP-glucuronosyltransferase 1A1 (Homo sapiens, UniProt P22309); assay: Drug metabolism assessed as human recombinant UGT1A1-mediated compound formation treated with C-1305 for 60 mins by ESI-MS/UV-vis spectroscopy in presence of 3 mM UDP-GlcUA; assay type: ADME; details: recombinant enzyme, 1 h; outline: as §1
T1 sequence (P22309 whole entry): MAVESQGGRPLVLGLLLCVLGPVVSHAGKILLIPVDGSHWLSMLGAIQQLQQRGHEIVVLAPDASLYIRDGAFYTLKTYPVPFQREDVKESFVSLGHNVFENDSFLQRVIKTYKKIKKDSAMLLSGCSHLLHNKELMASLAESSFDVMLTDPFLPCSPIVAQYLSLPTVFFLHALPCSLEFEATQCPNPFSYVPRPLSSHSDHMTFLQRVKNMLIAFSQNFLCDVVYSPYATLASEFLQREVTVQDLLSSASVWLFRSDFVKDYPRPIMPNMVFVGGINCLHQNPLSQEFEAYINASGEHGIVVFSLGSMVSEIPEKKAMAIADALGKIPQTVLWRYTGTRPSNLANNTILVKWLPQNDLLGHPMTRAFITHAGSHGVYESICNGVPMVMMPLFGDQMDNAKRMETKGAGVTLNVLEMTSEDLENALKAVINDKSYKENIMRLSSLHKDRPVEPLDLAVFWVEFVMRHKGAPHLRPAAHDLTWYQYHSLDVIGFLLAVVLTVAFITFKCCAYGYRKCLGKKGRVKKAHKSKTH

Liver microsome = assay: Drug metabolism in human liver microsomes assessed as metabolite formation treated with C-1305 for 60 mins by ESI-MS/UV-vis spectroscopy in presence of 3 mM UDP-GlcUA; assay type: ADME; details: 1 h; outline: as §1
[3] = biological target: T2, UDP-glucuronosyltransferase 1A10 (Homo sapiens, UniProt Q9HAW8); assay: Drug metabolism assessed as human recombinant UGT1A10-mediated compound formation treated with C-1311 for 60 mins by ESI-MS/UV-vis spectroscopy in presence of 3 mM UDP-GlcUA; assay type: ADME; details: recombinant enzyme, 1 h
T2 sequence (Q9HAW8 whole entry): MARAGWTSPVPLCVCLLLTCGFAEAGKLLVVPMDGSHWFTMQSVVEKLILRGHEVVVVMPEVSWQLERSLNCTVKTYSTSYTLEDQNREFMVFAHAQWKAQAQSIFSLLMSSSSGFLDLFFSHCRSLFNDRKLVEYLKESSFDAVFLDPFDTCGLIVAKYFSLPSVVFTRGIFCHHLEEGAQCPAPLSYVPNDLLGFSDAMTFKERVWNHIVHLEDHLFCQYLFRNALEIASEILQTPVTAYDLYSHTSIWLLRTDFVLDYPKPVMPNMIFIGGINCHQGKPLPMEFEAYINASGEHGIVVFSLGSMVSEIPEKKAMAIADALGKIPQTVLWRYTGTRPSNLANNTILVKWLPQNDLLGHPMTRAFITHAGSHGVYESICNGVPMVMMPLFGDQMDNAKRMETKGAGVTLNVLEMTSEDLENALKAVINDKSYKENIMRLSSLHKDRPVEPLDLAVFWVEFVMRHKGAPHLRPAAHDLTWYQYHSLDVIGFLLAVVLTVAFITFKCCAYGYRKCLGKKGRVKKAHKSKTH
Outline: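 Protein (5 μg UGT1A10 or microsomal) incubated with 0.2 mM substrate and 3 mM UDP-GlcUA, 60 min. HPLC on C18 at 25°C with a 15–80% methanol gradient in 0.05 M ammonium formate pH 3.4 at 1 ml/min. ESI positive-ion MS and UV/Vis spectra taken from the peaks. Glucuronide confirmed by 60 min further treatment with 1000 U E. coli β-glucuronidase.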

[4] = biological target: T3, UDP-glucuronosyltransferase 1A9 (Homo sapiens, UniProt O60656); assay: Activity of human recombinant UGT1A9 expressed in baculovirus-infected Sf9 cells assessed as enzyme-mediated glucuronidation per mg protein at 235 uM after 60 mins by Michaelis-Menten equation in presence of 3 mM UDP-GlcUA; assay type: ADME; details: sf9, 1 h
T3 sequence (O60656 whole entry): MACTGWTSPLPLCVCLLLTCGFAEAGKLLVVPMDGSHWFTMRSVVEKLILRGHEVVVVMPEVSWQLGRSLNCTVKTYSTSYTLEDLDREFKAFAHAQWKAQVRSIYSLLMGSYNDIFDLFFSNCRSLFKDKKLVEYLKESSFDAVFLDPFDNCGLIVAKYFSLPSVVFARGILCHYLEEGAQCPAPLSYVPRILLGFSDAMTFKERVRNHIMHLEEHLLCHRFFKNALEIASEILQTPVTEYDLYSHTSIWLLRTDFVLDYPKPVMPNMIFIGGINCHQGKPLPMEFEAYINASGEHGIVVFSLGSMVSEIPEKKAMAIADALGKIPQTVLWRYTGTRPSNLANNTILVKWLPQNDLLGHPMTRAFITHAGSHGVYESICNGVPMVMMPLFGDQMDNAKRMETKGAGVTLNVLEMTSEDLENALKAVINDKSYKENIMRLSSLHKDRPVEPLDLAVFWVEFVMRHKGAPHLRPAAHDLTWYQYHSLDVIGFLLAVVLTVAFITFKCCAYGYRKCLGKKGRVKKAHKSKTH

[5] = biological target: T1, UDP-glucuronosyltransferase 1A1; assay: Drug metabolism assessed as human recombinant UGT1A1-mediated compound formation treated with C-1311 for 60 mins by ESI-MS/UV-vis spectroscopy in presence of 3 mM UDP-GlcUA; assay type: ADME; details: recombinant enzyme, 1 h

SMILES	Drug metabolism [1]	Drug metabolism [2]	Drug metabolism (Liver microsome)	Drug metabolism [3]	Drug metabolism [4]	Drug metabolism [5]
CN(C)CCCNc1ccc2nnn3c4ccc(O)cc4c(=O)c1c23	metabolite_detected	metabolite_detected	metabolite_detected	–	–	–
CCN(CC)CCNc1ccc2ncn3c4ccc(O)cc4c(=O)c1c23 [C-1311]	–	–	–	metabolite_detected	0.14 nmol/min/mg	metabolite_detected

Source: ChEMBL document CHEMBL3526062, “Role of human UDP-glucuronosyltransferases in the biotransformation of the triazoloacridinone and imidazoacridinone antitumor agents C-1305 and C-1311: highly selective substrates for UGT1A10” (Drug Metab Dispos, 2012)
